Test results as given in ChEMBL document CHEMBL1649247, “Fluoroquinolone resistance in Mycobacterium tuberculosis and mutations in gyrA and gyrB” (2009).
≈ marks a conversion by molar mass, not a printed value. Calls of active or inactive are those of the source. No cut-off for these calls is given here.

Key:
[1] = tested on: Mycobacterium tuberculosis; test: Antimycobacterial activity against multidrug-resistant Mycobacterium tuberculosis 08-0777 by resazurin microtiter assay; type: functional
How it was run: (§1)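 MIC was read by resazurin microtiter assay against ofloxacin, moxifloxacin and gatifloxacin. Isolates were used as fresh Löwenstein-Jensen subcultures kept at 37°C for no longer than 4 weeks.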

[2] = tested on: Mycobacterium tuberculosis; test: Antimycobacterial activity against Mycobacterium tuberculosis 08-0745 harboring gyrA Asp89Asn mutant gene assessed as microbial susceptibility by agar proportion method; type: functional, organism-based
How it was run: (§2)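 Clinical isolates freshly subcultured on Löwenstein-Jensen medium, held at 37°C no longer than 4 weeks. Fluoroquinolone stocks 1 mg/ml in 0.1 N NaOH, filter sterilized, kept at −20°C under 2 months. Standard proportion method on 7H11 agar; breakpoints 2 mg/liter ofloxacin, 0.5 mg/liter moxifloxacin and gatifloxacin; scored susceptible or resistant.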

[3] = tested on: Mycobacterium tuberculosis; test: Antimycobacterial activity against multidrug-resistant Mycobacterium tuberculosis 08-0794 harboring gyrA Thr80Ala mutant gene assessed as microbial susceptibility by agar proportion method; type: functional, organism-based
How it was run: (§3)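 Clinical isolates freshly subcultured on Löwenstein-Jensen medium at 37°C for no more than 4 weeks. Susceptibility by standard proportion method on 7H11 agar at breakpoints of 2 mg/liter ofloxacin and 0.5 mg/liter moxifloxacin and gatifloxacin. Drug stocks 1 mg/ml in 0.1 N NaOH, filter sterilized, held at −20°C under 2 months. Isolates scored susceptible or resistant.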

[4] = tested on: Mycobacterium tuberculosis; test: Antimycobacterial activity against multidrug-resistant Mycobacterium tuberculosis 08-0785 harboring gyrA Ala90Val mutant gene by resazurin microtiter assay; type: functional; how it was run: as §1
[5] = tested on: Mycobacterium tuberculosis; test: Antimycobacterial activity against Mycobacterium tuberculosis 08-0769 harboring gyrA putative promoter mutant gene by resazurin microtiter assay; type: functional
How it was run: (§4)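 Isolates taken from fresh Löwenstein-Jensen subcultures grown at 37°C for at most 4 weeks. Drug stocks 1 mg/ml in 0.1 N NaOH, filter sterilized, stored at −20°C less than 2 months. MIC read by resazurin microtiter assay following a previously described protocol.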

[6] = tested on: Mycobacterium tuberculosis; test: Antimycobacterial activity against multidrug-resistant Mycobacterium tuberculosis 08-0746 by resazurin microtiter assay; type: functional; how it was run: as §1
[7] = tested on: Mycobacterium tuberculosis; test: Antimycobacterial activity against multidrug-resistant Mycobacterium tuberculosis 02-0319 harboring gyrA Asp94Ala mutant gene assessed as microbial susceptibility by agar proportion method; type: functional, organism-based; how it was run: as §2
[8] = tested on: Mycobacterium tuberculosis; test: Antimycobacterial activity against multidrug-resistant Mycobacterium tuberculosis 08-0746 assessed as microbial susceptibility by agar proportion method; type: functional, organism-based; how it was run: as §3
[9] = tested on: Mycobacterium tuberculosis; test: Antimycobacterial activity against multidrug-resistant Mycobacterium tuberculosis 99-1914 harboring gyrA Asp94Gly mutant gene assessed as microbial susceptibility by agar proportion method; type: functional, organism-based; how it was run: as §3
[10] = tested on: Mycobacterium tuberculosis; test: Antimycobacterial activity against Mycobacterium tuberculosis 08-0815 harboring gyrA Thr80Ala and Ala90Gly mutant gene by resazurin microtiter assay; type: functional; how it was run: as §4
[11] = tested on: Mycobacterium tuberculosis; test: Antimycobacterial activity against multidrug-resistant Mycobacterium tuberculosis 04-0519 harboring gyrA Ala90Val and Asp94Asn mutant gene by resazurin microtiter assay; type: functional; how it was run: as §1
[12] = tested on: Mycobacterium tuberculosis; test: Antimycobacterial activity against multidrug-resistant Mycobacterium tuberculosis 02-2934 harboring gyrA Ala90Val mutant gene assessed as microbial susceptibility by agar proportion method; type: functional, organism-based; how it was run: as §2
[13] = tested on: Mycobacterium tuberculosis; test: Antimycobacterial activity against multidrug-resistant Mycobacterium tuberculosis 08-0794 harboring gyrA Thr80Ala mutant gene by resazurin microtiter assay; type: functional; how it was run: as §1
[14] = tested on: Mycobacterium tuberculosis; test: Antimycobacterial activity against multidrug-resistant Mycobacterium tuberculosis 08-0810 harboring gyrA Asp94Tyr mutant gene by resazurin microtiter assay; type: functional; how it was run: as §1
[15] = tested on: Mycobacterium tuberculosis; test: Antimycobacterial activity against multidrug-resistant Mycobacterium tuberculosis 01-2230 harboring gyrA Asp94Gly mutant gene assessed as microbial susceptibility by agar proportion method; type: functional, organism-based; how it was run: as §2
[16] = tested on: Mycobacterium tuberculosis; test: Antimycobacterial activity against multidrug-resistant Mycobacterium tuberculosis 01-0172 harboring gyrA Asp94Ala mutant gene by resazurin microtiter assay; type: functional; how it was run: as §4
[17] = tested on: Mycobacterium tuberculosis; test: Antimycobacterial activity against multidrug-resistant Mycobacterium tuberculosis 08-0821 harboring gyrA Asp94Tyr mutant gene assessed as microbial susceptibility by agar proportion method; type: functional, organism-based; how it was run: as §3
[18] = tested on: Mycobacterium tuberculosis; test: Antimycobacterial activity against Mycobacterium tuberculosis 02-1975 harboring gyrA Asp94Gly mutant gene assessed as microbial susceptibility by agar proportion method; type: functional, organism-based; how it was run: as §2
[19] = tested on: Mycobacterium tuberculosis; test: Antimycobacterial activity against multidrug-resistant Mycobacterium tuberculosis 01-1647 harboring gyrA Ala90Val mutant gene by resazurin microtiter assay; type: functional; how it was run: as §4
[20] = tested on: Mycobacterium tuberculosis; test: Antimycobacterial activity against multidrug-resistant Mycobacterium tuberculosis 01-0930 harboring gyrA Ala90Val mutant gene by resazurin microtiter assay; type: functional; how it was run: as §4
[21] = tested on: Mycobacterium tuberculosis; test: Antimycobacterial activity against Mycobacterium tuberculosis 08-0773 harboring gyrA Pro8Ala mutant gene assessed as microbial susceptibility by agar proportion method; type: functional, organism-based; how it was run: as §2
[22] = tested on: Mycobacterium tuberculosis; test: Antimycobacterial activity against multidrug-resistant Mycobacterium tuberculosis 01-0172 harboring gyrA Asp94Ala mutant gene assessed as microbial susceptibility by agar proportion method; type: functional, organism-based; how it was run: as §2
[23] = tested on: Mycobacterium tuberculosis; test: Antimycobacterial activity against Mycobacterium tuberculosis 02-1975 harboring gyrA Asp94Gly mutant gene by resazurin microtiter assay; type: functional; how it was run: as §4
[24] = tested on: Mycobacterium tuberculosis; test: Antimycobacterial activity against Mycobacterium tuberculosis 08-0773 harboring gyrA Pro8Ala mutant gene by resazurin microtiter assay; type: functional; how it was run: as §4
[25] = tested on: Mycobacterium tuberculosis; test: Antimycobacterial activity against multidrug-resistant Mycobacterium tuberculosis 03-0738 harboring gyrA Ala90Val mutant gene by resazurin microtiter assay; type: functional; how it was run: as §1
[26] = tested on: Mycobacterium tuberculosis; test: Antimycobacterial activity against multidrug-resistant Mycobacterium tuberculosis 08-0757 harboring gyrA Ala90Val mutant gene assessed as microbial susceptibility by agar proportion method; type: functional, organism-based; how it was run: as §3
[27] = tested on: Mycobacterium tuberculosis; test: Antimycobacterial activity against multidrug-resistant Mycobacterium tuberculosis 99-1914 harboring gyrA Asp94Gly mutant gene by resazurin microtiter assay; type: functional; how it was run: as §1
[28] = tested on: Mycobacterium tuberculosis; test: Antimycobacterial activity against Mycobacterium tuberculosis 08-0769 harboring gyrA putative promoter mutant gene assessed as microbial susceptibility by agar proportion method; type: functional, organism-based; how it was run: as §2
[29] = tested on: Mycobacterium tuberculosis; test: Antimycobacterial activity against multidrug-resistant Mycobacterium tuberculosis 08-0790 harboring gyrA Ala90Val mutant gene by resazurin microtiter assay; type: functional; how it was run: as §1
[30] = tested on: Mycobacterium tuberculosis; test: Antimycobacterial activity against multidrug-resistant Mycobacterium tuberculosis 02-2934 harboring gyrA Ala90Val mutant gene by resazurin microtiter assay; type: functional; how it was run: as §4
[31] = tested on: Mycobacterium tuberculosis; test: Antimycobacterial activity against multidrug-resistant Mycobacterium tuberculosis 08-0757 harboring gyrA Ala90Val mutant gene by resazurin microtiter assay; type: functional; how it was run: as §1
[32] = tested on: Mycobacterium tuberculosis; test: Antimycobacterial activity against multidrug-resistant Mycobacterium tuberculosis 08-0744 harboring gyrA Asp94Tyr mutant gene by resazurin microtiter assay; type: functional; how it was run: as §1

Compound	MIC [1] [µg/mL]	Activity [2]	Activity [3]	MIC [4] [mg/L]	MIC [5]	MIC [6] [µg/mL]	Activity [7]	Activity [8]	Activity [9]	MIC [10]	MIC [11] [mg/L]	Activity [12]	MIC [13]	MIC [14] [mg/L]	Activity [15]	MIC [16] [mg/L]	Activity [17]	Activity [18]	MIC [19] [mg/L]	MIC [20] [mg/L]	further results
COc1c(N2C[C@@H]3CCCN[C@@H]3C2)c(F)cc2c(=O)c(C(=O)O)cn(C3CC3)c12 [MOXIFLOXACIN]	≤ 0.125	inactive	Active	2 (≈ 4.98 µM)	<=0.125 mg/L	≤ 0.125	inactive	Active	inactive	<=0.125 mg/L	>8	inactive	<=0.125 mg/L	2 (≈ 4.98 µM)	inactive	0.5 (≈ 1.25 µM)	inactive	inactive	0.5 (≈ 1.25 µM)	0.5 (≈ 1.25 µM)	Activity [21]: Active; Activity [22]: inactive; MIC [23]: 2 mg/L (≈ 4.98 µM); MIC [24]: <=0.125 mg/L; MIC [25]: 0.25 mg/L (≈ 0.623 µM); Activity [26]: inactive; MIC [27]: 2 mg/L (≈ 4.98 µM); Activity [28]: Active; MIC [29]: 1 mg/L (≈ 2.49 µM); MIC [30]: 0.25 mg/L (≈ 0.623 µM)
COc1c(N2CCNC(C)C2)c(F)cc2c(=O)c(C(=O)O)cn(C3CC3)c12 (centres undefined) [GATIFLOXACIN]	≤ 0.062	inactive	Active	1 (≈ 2.66 µM)	0.125 mg/L (≈ 0.333 µM)	≤ 0.062	inactive	Active	inactive	<=0.062 mg/L	>4	inactive	<=0.062 mg/L	1 (≈ 2.66 µM)	inactive	0.25 (≈ 0.666 µM)	inactive	inactive	0.5 (≈ 1.33 µM)	0.5 (≈ 1.33 µM)	Activity [21]: Active; Activity [22]: inactive; MIC [31]: 1 mg/L (≈ 2.66 µM); MIC [23]: 1 mg/L (≈ 2.66 µM); MIC [24]: <=0.062 mg/L; MIC [25]: 0.25 mg/L (≈ 0.666 µM); Activity [26]: inactive; MIC [27]: 1 mg/L (≈ 2.66 µM); Activity [28]: Active; MIC [32]: 1 mg/L (≈ 2.66 µM); MIC [29]: 0.5 mg/L (≈ 1.33 µM); MIC [30]: 0.25 mg/L (≈ 0.666 µM)
CC1COc2c(N3CCN(C)CC3)c(F)cc3c(=O)c(C(=O)O)cn1c23 (centres undefined) [OFLOXACIN]	0.5 (≈ 1.38 µM)	inactive	Active	8 (≈ 22.1 µM)	1 mg/L (≈ 2.77 µM)	0.5 (≈ 1.38 µM)	inactive	Active	inactive	<=0.25 mg/L	>32	inactive	0.5 mg/L (≈ 1.38 µM)	8 (≈ 22.1 µM)	inactive	4 (≈ 11.1 µM)	inactive	inactive	4 (≈ 11.1 µM)	4 (≈ 11.1 µM)	Activity [21]: Active; Activity [22]: inactive; MIC [31]: 8 mg/L (≈ 22.1 µM); MIC [23]: 8 mg/L (≈ 22.1 µM); MIC [24]: 0.5 mg/L (≈ 1.38 µM); MIC [25]: 4 mg/L (≈ 11.1 µM); Activity [26]: inactive; MIC [27]: 8 mg/L (≈ 22.1 µM); Activity [28]: Active; MIC [32]: 8 mg/L (≈ 22.1 µM); MIC [29]: 4 mg/L (≈ 11.1 µM); MIC [30]: 4 mg/L (≈ 11.1 µM)
